Assay results published in ChEMBL document CHEMBL2434889, “New orally effective 3-(2-nitro)phenylpropanamide analgesic derivatives: synthesis and antinociceptive evaluation” (Eur J Med Chem, 2013).
Active and inactive are the calls of the source.

Assays:
Mus musculus [1] = test: Toxicity in mouse at 3 mg/kg, ip; assay type: organism-based; parameters: dose 3 mg/kg, route intraperitoneal; conditions: in vivo
Mus musculus [2] = test: Antinociceptive activity in mouse assessed as inhibition of acetic acid-induced writhing response at 3 mg/kg, ip after 10 mins measured for 10 mins; assay type: functional; conditions: route intraperitoneal
Summary of the method: (§1)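 Mice (20–24 g) dosed intraperitoneally, then given 0.5% aqueous acetic acid i.p. at 10 ml/kg. Stretches (back arching, pelvic rotation, hind-limb extension) were counted in an observation beaker for 10 min, starting 10 min after the acid. % inhibition is versus the control group. n = 50 mice for control and reference groups, 10 per other treatment. ANOVA with Fisher PLSD.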

Mus musculus [3] = test: Antinociceptive activity in mouse assessed as inhibition of acetic acid-induced writhing response at 15 mg/kg, ip after 10 mins measured for 10 mins; assay type: functional; conditions: route intraperitoneal; summary of the method: as §1
Mus musculus [4] = test: Antinociceptive activity in mouse assessed as inhibition of acetic acid-induced writhing response at 100 umol/kg, po after 10 mins measured for 10 mins; assay type: functional
Summary of the method: (§2)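 Oral dosing, with 8 mice per treatment group. Writhing was induced by 0.5% aqueous acetic acid i.p. (10 ml/kg). Stretches were tallied over 10 min, beginning 10 min after the acid. % inhibition of constrictions is relative to the control group. Statistics by ANOVA and Fisher PLSD.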

Mus musculus [5] = test: Antinociceptive activity in mouse assessed as inhibition of acetic acid-induced writhing response at 100 umol/kg, ip after 10 mins measured for 10 mins; assay type: functional; summary of the method: as §1
Mus musculus [6] = test: Antinociceptive activity in mouse assessed as inhibition of acetic acid-induced writhing response at 33.3 umol/kg, po after 10 mins measured for 10 mins; assay type: functional; summary of the method: as §2
Mus musculus [7] = test: Toxicity in mouse assessed as effect on locomotion at 33 to 100 umol/kg, ip measured after 25 to 35 mins; assay type: organism-based; conditions: in vivo
Summary of the method: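 Mice were injected ip with drug or saline and returned at once to photocell-beam cages for 1 h. Horizontal locomotion was scored as cage crossings and analysed over 25–35 min post-treatment, the same window as the writhing counts. Methylphenidate 10 mg/kg and haloperidol 0.5 mg/kg served as stimulant and depressant references. Statistics by Fisher PLSD.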

Mus musculus [8] = test: Antinociceptive activity in mouse assessed as increase of forepaw licking latency at 100 umol/kg, ip measured after 15 to 60 mins by hot plate test; assay type: functional, organism-based
Summary of the method: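 Hot-plate test at 55 °C with groups of 10 mice. Latency to forepaw licking was timed by stopwatch. Baseline was read twice before injection, and only mice reacting within 4–12 s were used. Readings were taken at 15, 30, 45 and 60 min after ip dosing, with a 30 s cutoff. Vehicle was physiological serum; morphine 5 mg/kg served as reference. Data are mean ± SEM, one-way ANOVA with Fisher PLSD.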

Mus musculus [9] = test: Antinociceptive activity in mouse assessed as inhibition of acetic acid-induced writhing response at 10 umol/kg, po after 10 mins measured for 10 mins; assay type: functional; summary of the method: as §2

| SMILES | Activity (Mus musculus [1]) | inhibition in vivo at 3 mg/kg (Mus musculus [2]) [%] | also measured |
| --- | --- | --- | --- |
| NC(=O)CCc1cc2c(cc1[N+](=O)[O-])OCO2 | Non-toxic | 14.8 |  |
| CCOC(=O)CCc1cc2c(cc1[N+](=O)[O-])OCO2 | Non-toxic | 40.5 |  |
| COc1ccc(N2CCN(C(=O)CCc3cc4c(cc3N)OCO4)CC2)cc1 | Non-toxic | 21.5 |  |
| CC(=O)Oc1ccccc1C(=O)O [ASPIRIN] |  |  | inhibition in vivo at 15 mg/kg (Mus musculus [3]): 62.3%; inhibition in vivo at 100 µmol/kg (Mus musculus [4]): 31.2%; inhibition in vivo at 100 µmol/kg (Mus musculus [5]): 59% |
| CCCCCCNC(=O)CCc1cc2c(cc1[N+](=O)[O-])OCO2 | Non-toxic | 38.6 | inhibition in vivo at 100 µmol/kg (Mus musculus [5]): 26% |
| COc1ccccc1N1CCN(C(=O)CCc2cc3c(cc2[N+](=O)[O-])OCO3)CC1 | Non-toxic | 4.8 |  |
| O=C(CCc1cc2c(cc1[N+](=O)[O-])OCO2)N1CCN(CCO)CC1 | Non-toxic | 32.9 |  |
| O=C(CCc1cc2c(cc1[N+](=O)[O-])OCO2)N1CCN(c2ccccc2)CC1 | Non-toxic | 21.5 |  |
| COc1ccc(N2CCN(C(=O)CCc3cc4c(cc3[N+](=O)[O-])OCO4)CC2)cc1 | Non-toxic | 37.2 | inhibition in vivo at 100 µmol/kg (Mus musculus [4]): 40%; inhibition in vivo at 33.3 µmol/kg (Mus musculus [6]): 35.7%; Activity (Mus musculus [7]): Non-toxic; inhibition in vivo at 100 µmol/kg (Mus musculus [5]): 50%; Activity (Mus musculus [8]): inactive; inhibition in vivo at 10 µmol/kg (Mus musculus [9]): 28.6% |
| O=C(CCc1cc2c(cc1[N+](=O)[O-])OCO2)N1CCN(c2ccc(Cl)c(Cl)c2)CC1 | Non-toxic | 22 |  |
| COc1ccc(CCC(=O)N2CCCCC2)cc1OC | Non-toxic | < 0 |  |
| O=C(CCc1cc2c(cc1[N+](=O)[O-])OCO2)N1CCCCC1 | Non-toxic | 25.2 | inhibition in vivo at 100 µmol/kg (Mus musculus [5]): 44.8% |
| O=C(CCc1cc2c(cc1[N+](=O)[O-])OCO2)Nc1ccccn1 | Non-toxic | 10 |  |
| COc1cc(CCC(=O)N2CCCCC2)c([N+](=O)[O-])cc1OC | Non-toxic | 33 | inhibition in vivo at 100 µmol/kg (Mus musculus [5]): 39.1% |
| O=C(CCc1cc2c(cc1[N+](=O)[O-])OCO2)Nc1ccccc1 | Non-toxic | 12.9 |  |
| COc1ccc(N2CCN(C(=O)CCc3ccc4c(c3)OCO4)CC2)cc1 | Non-toxic | 2.4 |  |
| COc1cc(CCC(=O)N2CCOCC2)c([N+](=O)[O-])cc1OC | Non-toxic | 15.3 |  |
| O=C(CCc1cc2c(cc1[N+](=O)[O-])OCO2)N1CCOCC1 | Non-toxic | 31.4 |  |
| CC1CCCCN1C(=O)CCc1ccc2c(c1)OCO2 (configuration not stated) | Non-toxic | 20.1 |  |
| O=C(CCc1ccc2c(c1)OCO2)N1CCCCC1 | Non-toxic | 53 |  |
| O=C(CCc1cc2c(cc1[N+](=O)[O-])OCO2)N1CCN(c2ccc(F)cc2)CC1 | Non-toxic | 14.3 |  |
